Measurements taken from PubChem BioAssay AID1496 (Sanford-Burnham Center for Chemical Genomics, 2009).
Among all 220,000 compounds or so, about 990 (0.45%) were called active. This excerpt belongs to a sample that is enriched for actives. Values without a mark were called inactive.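 Rule for the calls: active = inhibition over about 50% at 20 µM in the single-dose screen (limit read from the data); inactive = the rest.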

These compounds were tested against Runt-related transcription factor 1 (Homo sapiens) + Core-binding factor subunit beta (Homo sapiens) (UniProt Q01196+Q13951) (assay: inhibitors of RUNX1 Runt–CBFb binding, primary screen, biochemical, FRET, Cerulean-Runt, Venus-CBFb, uHTS (AID 1496;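 note: 0% = DMSO wells and 100% = excess unlabeled CBFb competitor control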)). Conditions: Cerulean-Runt/Venus-CBFb FRET ratio 530/480, 1 h; at 20 µM; hits give high values.
How it was run: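 Assay system: Cerulean-Runt domain fusion protein, energy donor; Signal: fluorescence energy transfer, 422 nm excitation, 530/480 nm emission; Timing: 1 h compound exposure, room temperature; Control set: unlabeled CBFb; Medium: Tris buffer pH 7.5 with salts and BSA; Compound: single test concentration of 20 µM, 1% DMSO final; Probe or stimulus: Venus-CBFb 100 nM.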

Chain of Runt-related transcription factor 1 (Homo sapiens) + Core-binding factor subunit beta (Homo sapiens) (Q01196 whole entry, looked up, the tested form may be a part): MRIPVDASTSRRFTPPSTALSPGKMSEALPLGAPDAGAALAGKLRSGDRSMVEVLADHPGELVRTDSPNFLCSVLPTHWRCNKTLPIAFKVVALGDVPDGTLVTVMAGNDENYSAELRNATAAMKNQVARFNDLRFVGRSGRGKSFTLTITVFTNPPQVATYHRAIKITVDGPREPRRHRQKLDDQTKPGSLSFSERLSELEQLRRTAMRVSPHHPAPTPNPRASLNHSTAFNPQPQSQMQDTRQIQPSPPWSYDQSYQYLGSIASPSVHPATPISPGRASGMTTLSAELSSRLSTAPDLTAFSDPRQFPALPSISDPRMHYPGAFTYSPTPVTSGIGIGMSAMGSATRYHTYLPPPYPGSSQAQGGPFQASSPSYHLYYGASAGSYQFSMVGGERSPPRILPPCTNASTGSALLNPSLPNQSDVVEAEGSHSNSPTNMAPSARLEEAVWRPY
Chain of Runt-related transcription factor 1 (Homo sapiens) + Core-binding factor subunit beta (Homo sapiens) (Q13951 whole entry, looked up, the tested form may be a part): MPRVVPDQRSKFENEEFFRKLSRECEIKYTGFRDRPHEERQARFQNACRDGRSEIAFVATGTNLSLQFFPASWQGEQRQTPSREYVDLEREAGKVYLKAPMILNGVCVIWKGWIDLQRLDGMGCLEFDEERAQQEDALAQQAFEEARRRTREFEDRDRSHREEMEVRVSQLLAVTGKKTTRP

Compound	inhibition
O=C(NCc1ccco1)c1cccn2c(=O)c3c4c(sc3nc12)CCCC4	12.3%
COC(=O)c1ccc(C(=O)OC)c(NC(=S)N2CCN(c3cc(Cl)ccc3C)CC2)c1	9.1%
Cc1ccc(S(=O)(=O)Nc2ccc3ncccc3c2)cc1	-1.3%
CCOC(=O)c1ccc(NC(=O)c2nc[nH]c2C(=O)NCc2ccccc2)cc1	19.6%
COc1ccc(CNC(=O)c2cc3c(=O)n4ccccc4nc3n(CC3CCCO3)c2=N)cc1 (stereo not given)	85.6% (active)
CC(=O)NNC(=O)c1csc(Cc2c(Cl)sc3ccc(Cl)cc23)n1	1.6%
CN1CCN(Cc2c(O)ccc3c2oc(=O)c2ccccc23)CC1	-1.7%
Cc1cccn2c(=O)c3cc(C(=O)N4COCC4(C)C)n(C)c3nc12	-1.7%
COc1ccc2c(CN3CCN(S(=O)(=O)c4cccs4)CC3)cc(=O)oc2c1	-1.9%
CCc1c(C)nc2c(-c3ccccc3)c(C)nn2c1Nc1ccc(NC(C)=O)cc1	-2.4%
COc1ccc(CNC(=O)C(Cc2ccccc2)n2cccc2)cc1 (stereo not given)	1.1%
Cn1nnc(NC(=S)NC(=O)c2ccccc2)n1	10.1%
CCN1C(=O)/C(=C\N2CCN(c3ccccc3)CC2)SC1=S	-0.2%
Cc1cc(C)n(CC(C)NCc2c(C(=O)N3CCOCC3)nc3c(C)cccn23)n1 (stereo not given)	0.6%
O=S(=O)(Nc1ccc(OC(F)(F)F)cc1)c1cccc2nonc12	-2.4%
CCN1CCN(c2nc(Nc3cccc(F)c3)nc(N)c2[N+](=O)[O-])CC1	-0.1%
CCOC(=O)C1=C(N)N2C(=O)C(C)SC2=C(C(=O)OCC)C1c1cc(OC)c(OC)c(OC)c1 (stereo not given)	-5%
COCCCNC(=S)NCCNc1nc2cc(C)c(C)cc2cc1C#N	82.7% (active)
S=C(NNC(=S)NC1CC2CCC1C2)NC1CC2C=CC1C2 (stereo not given)	11.8%
CCCN1C2=C(C(=O)CCC2)C(c2ccc(O)c(Br)c2)C2=C1CCCC2=O	53.1% (active)
CCCCN1CCNC1=S	0.1%
NC(=O)COc1ccc2c3c(c(=O)oc2c1)CCCCC3	1.7%
Cc1ccc(C(=O)OC(C)CN2CCOCC2)cc1 (stereo not given)	1.3%
O=C1CCCCC1C(=O)c1ccccc1 (stereo not given)	1.7%

Compound	inhibition
CCOC(=O)c1sc(=S)n(-c2cccc(OC)c2)c1N	34%
COc1ccc(-c2cn3ccc(C)cc3n2)cc1	0.2%
O=c1cc(CN2CCN(S(=O)(=O)/C=C/c3ccccc3)CC2)c2ccc(O)cc2o1	74.1% (active)
COC(=O)Cn1c2ccc(C)cc2c2nc(C)sc21	50.7% (active)
COCCCn1c(CCC(=O)O)ccc1-c1ccc(F)cc1	3.3%
CCC1=C(C(=O)OC)C(c2cc(OC)ccc2OC)C(C#N)=C(N)O1 (stereo not given)	2%
CCOc1ccccc1C1C(C(=O)OC)=CN(C)C=C1C(=O)OC	9.9%
CCOC(=O)c1cc2c(=O)n3ccccc3nc2n(CC(C)C)c1=NC(=O)c1c(-c2c(F)cccc2Cl)noc1C	64.1% (active)
COc1ccc(Cl)cc1C(=O)NNC(=O)c1nc2nc(C)cc(C)n2n1	-0.8%
COc1ccc2oc(=O)c(C(=O)N3CCCC3)cc2c1	2%
N#CC1=C(N)Oc2cc(O)ccc2C1C1CCCCC1 (stereo not given)	50.9% (active)
CCCc1cc(=O)[nH]c(SCc2cc(=O)oc3c(C)c(C)ccc23)n1	-10.5%
CCCc1cc(=O)oc2c(C)c(O)c(CN3CCCCC3)cc12	84.1% (active)
Cc1cc(Nc2ccc(Cl)cc2)nc(N2CCOCC2)n1	0.3%
N#Cc1c(N)n(CCOC(=O)c2ccc(Cl)cc2)c2nc3ccccc3nc12	59% (active)
CC(C)C[C@H](CO)Nc1nc(N(C)c2cccc(Cl)c2)c2ncn(C(C)C)c2n1	-4.6%
Cc1ccc(/C=C(\C#N)C(=O)Nc2cccc3ncccc23)o1	125% (active)
CC(=O)Oc1ccc2c(C)c(CC(C)O)c(=O)oc2c1 (stereo not given)	52.3% (active)
O=C(Oc1ccccc1)Oc1ccc2c(c1)oc(=O)c1ccccc12	-1%
CC(C)=C(NC(=O)c1ccco1)C(=O)NCCc1nc2ccccc2[nH]1	1.2%
O=C(NNc1cc(Cl)cc(Cl)c1)c1c(F)cccc1Cl	0.6%
CCC(C)(C)NC(=O)C(c1ccc(O)cc1)N(C(=O)Cn1nnc2ccccc21)c1ccc(NC(C)=O)cc1 (stereo not given)	0.4%
O=C(NC1CCCCC1)C1c2ccccc2C(=O)N1Cc1ccco1 (stereo not given)	1.8%
CCCN(CCC)S(=O)(=O)c1ccc(C(=O)N2CC3CCC(CC3)C2)cc1	-0.8%

Compound	inhibition
COCc1cc(=O)oc2cc(NS(=O)(=O)c3ccc(C)cc3)ccc12	58.8% (active)
O=C(C[n+]1cc(-c2ccc(Cl)c(Cl)c2)n2c1CCC2)c1cccs1	1.5%
Cc1cccc(-n2c(N)c(C(=O)N3CCN(C)CC3)sc2=S)c1	55.8% (active)
CCN(CC)CCn1c2ccc(Cl)cc2c2nc(C)sc21	0.5%
CCN(CC)CCn1c(N)c(S(=O)(=O)c2ccccc2)c2nc3ccccc3nc21	5.9%
Cc1ccc2c(CSc3nncs3)cc(=O)oc2c1	3.7%
CSc1nnc(-c2ccncc2)n1CCCN1CCCC1=O	-5.5%
CSC1=NC2(C)CCCCC2C12C=CC(=O)C=C2 (stereo not given)	2.8%
COC(=O)Cc1c(C)c2ccc(OCC(=O)NCc3ccc4c(c3)OCO4)cc2oc1=O	-2.3%
O=C1CSC(=S)N1/N=C/c1ccc(O)c([N+](=O)[O-])c1	26.4%
O=C(/C=C/c1ccc2c(c1)OCCO2)c1ccc(O)cc1	-2.3%
CCOc1ccc2sc(NS(=O)(=O)c3ccc(N)cc3)nc2c1	0.7%
O=C(O)c1ccccc1C(=O)Nc1ccccc1[N+](=O)[O-]	-1.2%
CC(C)Cn1c(CCC(=O)O)ccc1-c1cccs1	65.6% (active)
CS(=O)(=O)N(CC(O)Cn1c2ccccc2c2ccccc21)c1cccc2ccccc12 (stereo not given)	-3.3%
Brc1ccc(CSc2ccc(-c3ccco3)nn2)cc1	53.3% (active)
COC(=O)C1=C(C)OC(N)=C(C#N)C1c1cc(OC)ccc1OC (stereo not given)	-2.5%
COc1ccc(C2/C=C\CN(CC(C)C)CC(=O)N2Cc2ccc(F)cc2)cc1 (stereo not given)	0%
CC(=O)Oc1ccc(NC(=O)CCC2CCCCC2)c(C(=O)O)c1	-13.2%
Cc1cc(F)ccc1NC(=O)C(C)n1c2ccccc2c2nc(=O)cc(C)n21 (stereo not given)	1.5%
CN(C)CCCn1c(N)c(C#N)c2nc(C#N)c(C#N)nc21	42.7%
N#CC1=C(N)OC2=C(C(=O)CCC2)C1C1CC=CCC1 (stereo not given)	-0.5%
COc1cccc2c(=O)n(CC(=O)N3CCCCCC3)ccc12	0.5%
Cc1cc(C)c2c3c(sc2n1)C(c1ccccc1)C(C#N)=C(N)O3 (stereo not given)	66.6% (active)

Compound	inhibition
Cc1ccnc(N2C(=O)c3ccccc3C2Nc2ccc3c(c2)OCCO3)c1 (stereo not given)	1.5%
Cc1cc(C)c(C#N)c(SCc2[nH]nc3c2C(c2ccccc2)C(C#N)=C(N)O3)n1 (stereo not given)	-1.5%
COc1cc(COCC(O)CN2CCN(Cc3ccc4c(c3)OCO4)CC2)cc(OC)c1OC (stereo not given)	-1%
CC(C)Cn1c(N)c(C(=O)NCc2cccs2)c2nc3ccccc3nc21	16.3%
Cc1ccc(-c2cn3cc(C)ccc3n2)cc1	-4.5%
O=C(Cn1c(-c2ccccn2)nc2ccccc21)NCCN1CCOCC1	0.6%
CSc1nc(-c2ccco2)nn1C(=O)c1ccccc1Cl	-3.7%
O=C1c2ccccc2C(Nc2ccc3c(c2)OCCO3)N1Cc1ccco1 (stereo not given)	70% (active)
O=C(O)c1ccccc1OCc1ccccc1Cl	2.6%
O=C(Nc1ccc(Cl)cc1)Nc1ccc(C(=O)N2CCOCC2)cc1	-0.4%
N#CC1=C(N)Oc2c(sc3ccccc23)C1c1ccco1 (stereo not given)	15.7%
O=C(Cc1cccc2ccccc12)NNC(=O)Nc1ccc(Cl)cc1	1.3%
COc1cccc(C(=O)c2cc3ccc(O)cc3oc2=O)c1	126% (active)
CCn1cnc2scc(-c3ccc(C)c(C)c3)c2c1=O	0.4%
CCOC(=O)c1c(NC(=O)NC(C)(C)C)sc2c1CCN(C)C2	4.1%
CCN1/C(=C/C(=S)Nc2ccccc2)Sc2ccccc21	59.1% (active)
NNC(=O)c1oc2nc(-c3ccccc3)cc(-c3ccco3)c2c1N	-57.1%
COc1cccc(CC(=O)Nc2ccc(-c3csc(C)n3)cc2)c1	-1.8%
CCOc1ccc(-c2nc(N)ncc2-c2ccccc2OC)c(O)c1	-2.9%
Fc1ccc(COc2ccc(-c3nnco3)cc2)cc1	-1.3%
Cc1cc(C(=O)N2CCC(C(=O)O)CC2)c(C(F)(F)F)o1	0%
O=C(O)/C=C/c1ccc2c(c1)OCCO2	1.9%
COCCCn1c2nc3ccccc3nc2c2c(=O)n(Cc3ccc(Cl)cc3)c(C)nc21	0.1%
